Assay results published in ChEMBL document CHEMBL3872269, “Design, synthesis and cytotoxic activities of scopoletin-isoxazole and scopoletin-pyrazole hybrids” (Bioorg Med Chem Lett, 2017).

Experiment: Growth inhibition of human SW620 cells after 48 hrs by MTT assay
Type: functional, cell-based
Details: SW-620, 48 h
In short: (§1)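 In vitro cytotoxicity screen on human cell lines. Value reported as IC50, the concentration causing 50% inhibition of the cells.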

Going from `COc1cc2ccc(=O)oc2cc1OC(=O)c1c(C)noc1-c1ccccc1F` to `COc1cc2ccc(=O)oc2cc1OC(=O)c1c(C)noc1-c1ccccc1`, the IC50 falls from greater than 25 µM to 23.4 µM. The second is the more potent here.

Compared with `COc1cc2cc(NC(=O)c3c(C)noc3-c3ccc([N+](=O)[O-])cc3)c(=O)oc2cc1OCCN1CCOCC1`, `COc1cc2cc(NC(=O)c3c(C)noc3-c3ccc(Cl)cc3)c(=O)oc2cc1OCCN1CCOCC1` is higher in IC50: 10.5 µM for the first, greater than 25 µM for the second.

`COc1cc2ccc(=O)oc2cc1O` [SCOPOLETIN] and `COc1cc2ccc(=O)oc2cc1OC(=O)c1c(-c2ccccc2)n[nH]c1C` cannot be ordered by IC50: greater than 25 µM for the first, greater than 25 µM for the second.

Going from `COc1cc2ccc(=O)oc2cc1OC(=O)c1c(-c2ccccc2F)n[nH]c1C` to `COc1cc2ccc(=O)oc2cc1OC(=O)c1c(-c2ccc(Cl)cc2)n[nH]c1C`, the IC50 falls from greater than 25 µM to 17.1 µM.

Going from `COc1cc2cc(NC(=O)c3c(C)noc3-c3ccccc3)c(=O)oc2cc1OCCN1CCOCC1` to `COc1cc2cc(NC(=O)c3c(C)noc3-c3ccccc3F)c(=O)oc2cc1OCCN1CCOCC1`, the IC50 falls from greater than 25 µM to 13.9 µM.

Going from `CCN(CC)CCNC(=O)c1c(C)[nH]c(/C=C2\C(=O)Nc3ccc(F)cc32)c1C` [SUNITINIB] to `COc1cc2ccc(=O)oc2cc1OC(=O)c1c(-c2ccc([N+](=O)[O-])cc2)n[nH]c1C`, the IC50 rises from 6.25 µM to greater than 25 µM. The first is the more potent here.

`COc1cc2ccc(=O)oc2cc1OC(=O)c1c(C)noc1-c1ccc(Cl)cc1` and `COc1cc2ccc(=O)oc2cc1OC(=O)c1c(C)noc1-c1ccc([N+](=O)[O-])cc1` are within 1.5-fold of each other in IC50: 12.7 µM for the first, 9.83 µM for the second.

Experiment: Growth inhibition of human HFL1 cells after 48 hrs by MTT assay
Type: cell-based
Details: HFL1, 48 h
In short: as §1

`COc1cc2cc(NC(=O)c3c(C)noc3-c3ccc([N+](=O)[O-])cc3)c(=O)oc2cc1OCCN1CCOCC1` and `COc1cc2cc(NC(=O)c3c(C)noc3-c3ccccc3F)c(=O)oc2cc1OCCN1CCOCC1` are within 1.5-fold of each other in IC50: 74.2 µM for the first, 68.5 µM for the second.

`COc1cc2ccc(=O)oc2cc1OC(=O)c1c(-c2ccc(Cl)cc2)n[nH]c1C` and `COc1cc2ccc(=O)oc2cc1OC(=O)c1c(C)noc1-c1ccc(Cl)cc1` are within 1.5-fold of each other in IC50: 47 µM for the first, 42.2 µM for the second.

`COc1cc2ccc(=O)oc2cc1OC(=O)c1c(C)noc1-c1ccccc1` and `COc1cc2ccc(=O)oc2cc1OC(=O)c1c(C)noc1-c1ccc([N+](=O)[O-])cc1` are within 1.5-fold of each other in IC50: 69.3 µM for the first, 90.9 µM for the second.

Experiment: Growth inhibition of human HuH7 cells after 48 hrs by MTT assay
Type: functional, cell-based
Details: Huh-7, 48 h
In short: as §1

`COc1cc2ccc(=O)oc2cc1OC(=O)c1c(C)noc1-c1ccccc1F` and `COc1cc2ccc(=O)oc2cc1OC(=O)c1c(C)noc1-c1ccccc1` cannot be ordered by IC50: greater than 25 µM for the first, greater than 25 µM for the second.

Going from `COc1cc2cc(NC(=O)c3c(C)noc3-c3ccc([N+](=O)[O-])cc3)c(=O)oc2cc1OCCN1CCOCC1` to `COc1cc2cc(NC(=O)c3c(C)noc3-c3ccc(Cl)cc3)c(=O)oc2cc1OCCN1CCOCC1`, the IC50 rises from 12.1 µM to greater than 25 µM.

`COc1cc2ccc(=O)oc2cc1O` [SCOPOLETIN] and `COc1cc2ccc(=O)oc2cc1OC(=O)c1c(-c2ccccc2)n[nH]c1C` cannot be ordered by IC50: greater than 25 µM for the first, greater than 25 µM for the second.

Going from `COc1cc2ccc(=O)oc2cc1OC(=O)c1c(-c2ccccc2F)n[nH]c1C` to `COc1cc2ccc(=O)oc2cc1OC(=O)c1c(-c2ccc(Cl)cc2)n[nH]c1C`, the IC50 falls from greater than 25 µM to 16.2 µM.

First: COc1cc2cc(NC(=O)c3c(C)noc3-c3ccccc3)c(=O)oc2cc1OCCN1CCOCC1
Second: COc1cc2cc(NC(=O)c3c(C)noc3-c3ccccc3F)c(=O)oc2cc1OCCN1CCOCC1
The IC50 of the first is higher: greater than 25 µM for the first, 14.7 µM for the second. The second is the more potent here.

Going from `CCN(CC)CCNC(=O)c1c(C)[nH]c(/C=C2\C(=O)Nc3ccc(F)cc32)c1C` [SUNITINIB] to `COc1cc2ccc(=O)oc2cc1OC(=O)c1c(-c2ccc([N+](=O)[O-])cc2)n[nH]c1C`, the IC50 rises from 3.03 µM to greater than 25 µM. The first is the more potent here.

`COc1cc2ccc(=O)oc2cc1OC(=O)c1c(C)noc1-c1ccc(Cl)cc1` and `COc1cc2ccc(=O)oc2cc1OC(=O)c1c(C)noc1-c1ccc([N+](=O)[O-])cc1` are within 1.5-fold of each other in IC50: 12.4 µM for the first, 8.76 µM for the second.

Experiment: Growth inhibition of human HCT116 cells after 48 hrs by MTT assay
Type: functional, cell-based
Details: HCT-116, 48 h
In short: as §1

Compared with `COc1cc2ccc(=O)oc2cc1OC(=O)c1c(C)noc1-c1ccccc1F`, `COc1cc2ccc(=O)oc2cc1OC(=O)c1c(C)noc1-c1ccccc1` is lower in IC50: greater than 25 µM for the first, 22.7 µM for the second. The second is the more potent here.

Going from `COc1cc2cc(NC(=O)c3c(C)noc3-c3ccc([N+](=O)[O-])cc3)c(=O)oc2cc1OCCN1CCOCC1` to `COc1cc2cc(NC(=O)c3c(C)noc3-c3ccc(Cl)cc3)c(=O)oc2cc1OCCN1CCOCC1`, the IC50 rises from 10.3 µM to greater than 25 µM.

`COc1cc2ccc(=O)oc2cc1O` [SCOPOLETIN] and `COc1cc2ccc(=O)oc2cc1OC(=O)c1c(-c2ccccc2)n[nH]c1C` cannot be ordered by IC50: greater than 25 µM for the first, greater than 25 µM for the second.

Going from `COc1cc2ccc(=O)oc2cc1OC(=O)c1c(-c2ccccc2F)n[nH]c1C` to `COc1cc2ccc(=O)oc2cc1OC(=O)c1c(-c2ccc(Cl)cc2)n[nH]c1C`, the IC50 falls from greater than 25 µM to 13.8 µM. The second is the more potent here.

`COc1cc2cc(NC(=O)c3c(C)noc3-c3ccccc3)c(=O)oc2cc1OCCN1CCOCC1` and `COc1cc2cc(NC(=O)c3c(C)noc3-c3ccccc3F)c(=O)oc2cc1OCCN1CCOCC1` are within 1.5-fold of each other in IC50: 20.9 µM for the first, 15.6 µM for the second.

First: CCN(CC)CCNC(=O)c1c(C)[nH]c(/C=C2\C(=O)Nc3ccc(F)cc32)c1C [SUNITINIB]
Second: COc1cc2ccc(=O)oc2cc1OC(=O)c1c(-c2ccc([N+](=O)[O-])cc2)n[nH]c1C
The IC50 of the first is lower: 5.62 µM for the first, greater than 25 µM for the second. The first is the more potent here.

`COc1cc2ccc(=O)oc2cc1OC(=O)c1c(C)noc1-c1ccc(Cl)cc1` and `COc1cc2ccc(=O)oc2cc1OC(=O)c1c(C)noc1-c1ccc([N+](=O)[O-])cc1` are within 1.5-fold of each other in IC50: 10.9 µM for the first, 9.21 µM for the second.
